# Hits are enriched below; roughly 0.94% of the tested compounds scored in any of these assays.
# Arrestin-AP2 inh – blocks beta-arrestin peptide binding to AP2 adaptin; FITC-arrestin peptide / GST-AP2 beads, flow cytometry; AP2 beta2 appendage carries R879A mutation; inhibition, % at 10 µM; 340,000 compounds, 0.31% hits; AID 504490;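 active = inhibition above a set limit, near 3 SD of compounds lacking own fluorescence, cut at about 54% in these data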;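 also: plate controls were DMSO wells for no effect and 5 µM unlabelled arrestin peptide for full effect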
#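 Material – AP2 appendage R879A on GSH beads · Buffer or medium – PBS with 0.05% Tween 20 and 0.1% BSA · Probe or stimulus – fluorescein-tagged arrestin peptide at 50 nM final · Incubation – compound with beads 12 min RT, then probe 1 h RT · Detection – high-throughput flow cytometry of beads, ex 488, em 535 nm · Evaluation – percent response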
# GC-A act – GC-A (human) enzyme activation. activation, % at 10 µM. HEK293 GC-A cells, cGMP TR-FRET, EC30 ANP; 0% at EC30 ANP, 100% saturating ANP. AID 1671463. 370,000 compounds, 0.14% hits; in the data active = activation above about 40%
# GalR3 antagonist – antagonists of human GalR3 | HEK293 GalR3-CNG cAMP membrane potential fluorescence; galR3 body fused to GalR1 C-terminus | inhibition, % at 3 µM | 360,000 compounds, 0.44% hits | AID 651719;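 active = inhibition above the screen-wide average plus 3 SD, cut at about 13% in these data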;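 also: forskolin and galanin both at EC90 stimulate the cells; cAMP rise reported by CNG channel membrane potential dye signal; 0% = forskolin plus galanin with DMSO and 100% = forskolin alone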
# GC-B act – GC-B (human) receptor activation. P20594. HEK293-GC-B cells, CNP EC30, cGMP TR-FRET; 0% at EC30 CNP, 100% saturating CNP. activation, % at 10 µM. 370,000 compounds, 0.11% hits. AID 1920062;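 active = activation at 10 µM reaching about 35% in either raw or pattern-adjusted values, limit read from the data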
# Arr AP2 CP1 – blocks beta-arrestin peptide binding to human AP2. AID 504908. shares compounds with Arrestin-AP2 inh. GST-AP2 beads, FITC arrestin peptide binding, flow cytometry; GST-fused beta2-adaptin appendage, R879A mutant. inhibition, % at 10 µM. 1,300 compounds, 2% hits;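 active = inhibition above a set limit, roughly 3 SD of non-fluorescent compound noise, cut at about 38% in these data; inactive = inhibition at or below that limit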;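 also: loss of bead fluorescence from 50 nM FITC arrestin peptide bound to appendage; 0% = negative control wells and 100% = excess unlabelled arrestin peptide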
# GST GSH counter – GST-GSH bead binding interference, counter-screen; shares compounds with Arrestin-AP2 inh; GST-fluorescein binding to GSH beads, fluorescence; inhibition, % at 10 µM; 1,300 compounds, 2% hits; AID 588338;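 active = inhibition above 50%, about 3 SD of the inhibition seen with non-fluorescent compounds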;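 also: fluorescein maleimide labelled GST captured on 4 micron glutathione beads; higher means more loss of bead fluorescence from quenching or blocked binding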
# An asterisk follows results filed as active; x = not tested or not shown.
SMILES,Arrestin-AP2 inh,GC-A act,GalR3 antagonist,GC-B act,Arr AP2 CP1,GST GSH counter
COc1cc2c(cc1NC(=O)COc1ccccc1OC)oc1ccccc12,-1.8,-1.8,-2.9,-5.5,-4.8,1.5
CCSc1nc(N2CCCCC2)c2c(c1C#N)CCCC2,1.9,-41.3,0.3,-0.1,x,x
Cc1ccccc1CN1CCC(N2CCC(C(=O)NCC3CCCO3)CC2)CC1 (centres undefined),64.5*,1.1,-1.9,2.3,-2.5,-5.3
CN(C)C1(CNC(=O)c2cccc(S(=O)(=O)Nc3ccc(Br)cc3)c2)CCCCC1,-6.7,-22.1,-5.1,-11.7,0.4,1.8
CCN(C(=O)Cn1cc(C(=O)C(=O)N2CCOCC2)c2ccccc21)c1ccccc1,66.0*,-2.0,-2.1,-2.3,-7.9,1.2
Cc1noc(C)c1C(=O)OCC(=O)c1c(N)n(CC(C)C)c(=O)n(C)c1=O,-3.8,7.9,-7.2,-10.0,0.9,-8.4
COc1ccc(F)cc1CSc1nnnn1-c1ccc(O)cc1,1.5,0.8,-8.9,-1.6,x,x
O=C(Nc1ccccc1N1CCCC1)c1ccc(Br)o1,29.2,-0.9,-5.7,2.8,x,x
C[C@H](CO)N1C[C@H](C)[C@@H](CN(C)C(=O)Cc2cccnc2)Oc2ncc(C#CCc3ccccc3)cc2C1=O,x,5.8,1.5,4.8,x,x
COc1cc2c(cc1NC(=O)C(C)NCc1ccccc1)oc1ccccc12 (centres undefined),9.8,13.8,-0.2,16.7,1.6,-4.7
N#Cc1cccc(-n2nnnc2-c2ccc3c(c2)OCO3)c1,69.7*,-0.4,-2.9,1.3,-6.5,-10.5
Nc1nnc(SCC(=O)OCC(=O)Nc2ccccc2F)s1,57.0*,-0.2,-3.2,-0.6,-6.5,-10.1
O=C(N/N=C/c1cccc([N+](=O)[O-])c1)C1COc2ccccc2O1 (centres undefined),58.0*,4.4,-2.9,0.3,-5.0,1.2
O=C(NCC1CCCO1)c1cc(-c2ccccc2)nc2ccc(Br)cc12 (centres undefined),54.0*,7.3,-1.3,1.9,1.2,-5.2
Cc1ccc(-c2cc(NC(=O)Cc3c[nH]c4ccccc34)ccc2N(C)c2cccnc2)cc1,x,-2.7,-3.4,-1.9,x,x
COc1cc(C2NCC(c3ccc(Cl)cc3Cl)c3c2[nH]c2ccccc32)cc(OC)c1OC (centres undefined),26.7,85.6*,-2.0,-11.3,x,x
COc1cc2c(cc1NC(=O)C(C)Sc1ccc(C)cc1)oc1ccccc12 (centres undefined),21.2,-2.1,-6.4,2.0,-3.3,x
O=C(Nc1ccc(F)cc1)C1COc2ccccc2O1 (centres undefined),-10.2,4.5,-5.7,3.6,x,x
CCCCn1nnnc1C1c2ccccc2OCC(=O)N1Cc1ccc2c(c1)OCO2 (centres undefined),x,-2.1,x,-4.3,x,x
COc1ccc(N2C(=O)CSC2c2ccc3c(c2)OCO3)cc1 (centres undefined),60.8*,-7.3,0.9,-7.1,4.4,-7.6
COCCN1C(=O)/C(=C/c2ccc(N3CCCC3)cc2C)SC1=S,103.0*,-1.6,-0.7,-3.8,-20.6,-1.8
Nc1[nH]c(C(=O)c2ccc(Br)cc2)c(-c2ccc(F)cc2)c1C(=O)NCCc1c[nH]c2ccccc12,x,-8.3,-3.1,-5.2,x,x
Cc1cccc(Cn2cc(COC(=O)N3CCOCC3)nn2)c1,x,1.2,x,3.6,x,x
CCOC(=O)N1CCN(C(=O)C[C@@H]2C(=O)N(Cc3ccc(OC)cc3)C3=CCN(C(=O)OC(C)(C)C)C[C@]32C(=O)OCC)CC1,x,0.0,x,-9.6,x,x
Cc1cc(C)c(CN2CCC(N3CCC(C(=O)NCC4CCCO4)CC3)CC2)cc1C (centres undefined),0.8,1.3,2.0,0.1,x,x
SMILES,Arrestin-AP2 inh,GC-A act,GalR3 antagonist,GC-B act,Arr AP2 CP1,GST GSH counter
COc1ccc(OCC(Cn2cnc3ccccc32)OC(C)=O)cc1 (centres undefined),-9.3,-2.1,-3.1,-7.1,x,x
CC(C)Sc1ncc(S(=O)(=O)c2ccccc2)c(=O)[nH]1,57.5*,-1.2,-2.0,0.8,8.9,4.0
O=C1[C@@H]2Cc3c([nH]c4ccccc34)C(c3ccc(Cl)cc3)N2C(=O)CN1CCO (some centres undefined),-4.2,-44.7,-7.2,-19.7,x,x
O=S1(=O)c2c(cccc2N2CC[C@@H](O)C2)OCCCN1C1CC1,x,0.7,x,0.6,x,x
COC(=O)C(C)Sc1nc2c(c(=O)n(C)c(=O)n2C)n1CCC(C)C (centres undefined),1.2,12.2,1.8,-1.0,x,x
COc1ccc(S(=O)(=O)NC2CCCCC2)cc1-n1cnnn1,56.3*,0.2,-5.1,5.4,-5.7,-8.8
CC(C)CCNC(=O)CCC(=O)NNc1nc2ccccc2c2nc(-c3ccccc3)nn12,62.5*,2.0,-2.2,-4.0,-1.6,2.5
Cc1ccc(S(=O)(=O)N2CCCc3nc(-c4ccc(F)cc4)ccc32)cc1,x,0.7,-8.4,-1.5,x,x
CCOc1cc(/C=C2\SC(N)=NC2=O)ccc1O,61.1*,-7.6,-1.9,-2.9,-6.3,-0.5
COc1cc2c(cc1OC)CN(C(=S)Nc1ccc(OC(F)F)cc1)CC2,55.6*,5.3,-4.3,-1.8,0.1,-3.5
CCn1c(O)c2ccc(C(=O)N=NC(=O)c3ccccc3)cc2c1O,57.8*,2.3,-1.7,3.7,13.2,-4.6
CCCCCn1ccc(=N)cc1,15.2,3.8,8.5,-4.1,x,x
O=C1CC(c2ccco2)CC2=C1C1c3ccccc3C(=O)N1c1ccccc1N2 (centres undefined),98.6*,-17.8,2.4,-7.6,5.6,-3.7
CC(CC(=O)c1ccc(F)cc1)N1CCN(c2ccccc2)CC1 (centres undefined),3.0,63.4*,-6.0,1.2,x,x
COc1ccc(CN(C)CC(=O)Nc2cc3oc4ccccc4c3cc2OC)c(OC)c1,6.0,6.9,-1.1,7.1,-3.0,1.7
O=C(CSc1nnc(-c2cnccn2)n1-c1ccccc1)Nc1ccc2cn[nH]c2c1,x,1.1,x,-3.8,x,x
O=C(OC12CCCN(C1)/C(=C/c1ccncc1)C2)c1ccc(F)cc1 (centres undefined),x,-0.9,x,10.2,x,x
Cc1cccc(C)c1NC(=S)Nc1ccc(F)cc1,57.5*,1.1,-4.5,2.5,3.4,-4.0
O=C(Nc1ccc(CN2CCOCC2)cc1)c1ccc(Cl)cc1,-7.3,6.0,-5.1,4.4,x,x
Cc1ccc(C(=O)NC(NCc2ccco2)C(Cl)(Cl)Cl)cc1 (centres undefined),55.0*,0.1,-2.6,-3.9,2.7,-2.4
O=S1(=O)c2ccc(N3CCCC3)cc2Oc2ccccc2CN1Cc1cn(Cc2cccc(F)c2)nn1,x,1.0,x,3.9,x,x
CC(=O)c1c(OC(=O)c2ccc(C)cc2)c2ccccc2n1C,19.8,-3.7,-1.5,-5.5,x,x
